ChEMBL document CHEMBL1156107, “Synthesis of new alkylaminooxysterols with potent cell differentiating activities: identification of leads for the treatment of cancer and neurodegenerative diseases” (J Med Chem, 2009)
Calls of active or inactive are those of the source. The calls are words filed in the database; no cut-off is given here.

Experiments:
SK-N-SH [1] = experiment: Induction of neurite outgrowth in human SK-N-SH cells at 2 to 5 uM after 48 hrs by crystal violet staining; type: functional, cell-based
SH-SY5Y [2] = experiment: Induction of neurite outgrowth in human SH-SY5Y cells at 2 to 5 uM after 48 hrs by crystal violet staining; type: functional, cell-based
N2a [3] = experiment: Induction of neurite outgrowth in mouse Neuro2a cells at 2 to 5 uM after 48 hrs by crystal violet staining; type: functional, cell-based
U-87MG ATCC [4] = experiment: Induction of neurite outgrowth in human U87 cells at 2 to 5 uM after 48 hrs by crystal violet staining; type: functional, cell-based
P19 [5] = experiment: Induction of neurite outgrowth in mouse P19 cells at 2 to 5 uM after 48 hrs by crystal violet staining; type: functional, cell-based
U-937 [6] = experiment: Induction of dendrite out growth in IL-4/GMCSF-stimulated human U937 cells assessed as dendrite length at 100 nM after 48 hrs by light microscopy; type: functional
How it was run: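 U937 cells at 1.1 × 10⁶ cells/mL were primed with 10 ng/mL PMA for 48 h in RPMI with 10% heat-inactivated serum. Adherent cells were then given 100 ng/mL IL-4 plus 100 ng/mL GM-CSF or 100 nM compound for 48 h. Dendrite length scored by light microscopy, from none to over 100 μm with a contact network.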

U-937 [7] = experiment: Cytotoxicity against human U937 cells after 3 days by trypan blue exclusion assay; type: functional, cell-based; settings: u-937
How it was run: (§1)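 U937 and P19 cells treated with compound. Cell death scored by trypan blue exclusion, with cells scraped, suspended in 0.25% w/v trypan blue in PBS and counted in a Malassez cell. IC50 is the concentration giving 50% cytotoxicity.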

P19 [8] = experiment: Induction of dendrite out growth in IL-4/GMCSF-stimulated mouse P19 cells assessed as dendrite length at 100 nM after 48 hrs by light microscopy; type: functional
P19 [9] = experiment: Cytotoxicity against mouse P19 cells after 3 days by trypan blue exclusion assay; type: functional, cell-based; settings: p19; how it was run: as §1
SK-N-SH [10] = experiment: Induction of neurite outgrowth in human SK-N-SH cells at 40 to 60 uM after 48 hrs by crystal violet staining; type: functional, cell-based
SH-SY5Y [11] = experiment: Induction of neurite outgrowth in human SH-SY5Y cells at 40 to 60 uM after 48 hrs by crystal violet staining; type: functional, cell-based
N2a [12] = experiment: Induction of neurite outgrowth in mouse Neuro2a cells at 40 to 60 uM after 48 hrs by crystal violet staining; type: functional, cell-based
U-87MG ATCC [13] = experiment: Induction of neurite outgrowth in human U87 cells at 40 to 60 uM after 48 hrs by crystal violet staining; type: functional, cell-based
P19 [14] = experiment: Induction of neurite outgrowth in mouse P19 cells at 40 to 60 uM after 48 hrs by crystal violet staining; type: functional, cell-based
MCF7 = experiment: Cytotoxicity against human MCF7 cells up to 20 uM after 72 hrs by trypan blue exclusion assay; type: functional, cell-based
How it was run: (§2)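 Tumor lines grown at 37 °C in 5% CO₂, in RPMI 1640 or DMEM with FBS. Cells exposed to compound from 10 nM to 20 μM for 72 h. Cytotoxicity counted by trypan blue exclusion: cells scraped, suspended in 0.25% w/v trypan blue in PBS and counted in a Malassez cell under light microscopy. IC50 is the concentration giving 50% cytotoxicity.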

TS/A = experiment: Cytotoxicity against mouse TSA cells up to 20 uM after 72 hrs by trypan blue exclusion assay; type: functional, cell-based; how it was run: as §2
SK-MEL-28 = experiment: Cytotoxicity against human SK-MEL-28 cells up to 20 uM after 72 hrs by trypan blue exclusion assay; type: functional, cell-based; how it was run: as §2
B16-F10 = experiment: Cytotoxicity against mouse B16F10 cells up to 20 uM after 72 hrs by trypan blue exclusion assay; type: functional, cell-based; how it was run: as §2
A549 = experiment: Cytotoxicity against human A549 cells up to 20 uM after 72 hrs by trypan blue exclusion assay; type: functional, cell-based; how it was run: as §2
P19 [15] = experiment: Cytotoxicity against mouse P19 cells up to 20 uM after 72 hrs by trypan blue exclusion assay; type: functional, cell-based; how it was run: as §2
SK-N-SH [16] = experiment: Cytotoxicity against human SK-N-SH cells up to 20 uM after 72 hrs by trypan blue exclusion assay; type: functional, cell-based; how it was run: as §2
SH-SY5Y [17] = experiment: Cytotoxicity against human SH-SY5Y cells up to 20 uM after 72 hrs by trypan blue exclusion assay; type: functional, cell-based; how it was run: as §2
N2a [18] = experiment: Cytotoxicity against mouse Neuro2a cells up to 20 uM after 72 hrs by trypan blue exclusion assay; type: functional, cell-based; how it was run: as §2
U-87MG ATCC [19] = experiment: Cytotoxicity against human U87 cells up to 20 uM after 72 hrs by trypan blue exclusion assay; type: functional, cell-based; how it was run: as §2
U-937 [20] = experiment: Cytotoxicity against human U937 cells up to 20 uM after 72 hrs by trypan blue exclusion assay; type: functional, cell-based; how it was run: as §2
NB-4 = experiment: Cytotoxicity against human NB4 cells up to 20 uM after 72 hrs by trypan blue exclusion assay; type: functional, cell-based; how it was run: as §2
KG-1 = experiment: Cytotoxicity against human KG1 cells up to 20 uM after 72 hrs by trypan blue exclusion assay; type: functional, cell-based; how it was run: as §2
HCT-8 = experiment: Cytotoxicity against human HCT8 cells up to 20 uM after 72 hrs by trypan blue exclusion assay; type: functional, cell-based; how it was run: as §2
SW-620 = experiment: Cytotoxicity against human SW620 cells up to 20 uM after 72 hrs by trypan blue exclusion assay; type: functional, cell-based; how it was run: as §2
P19 [21] = experiment: Induction of neuritogenesis in mouse P19 cells assessed as dendrite expansion at 10 nM after 48 hrs by light microscopy; type: functional, cell-based
How it was run: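 P19 embryonal carcinoma cells exposed to 10 nM or solvent vehicle for 48 h; dendrite expansion and cell-contact network assessed by light microscopy.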

P19 [22] = experiment: Induction of mouse P19 cell differentiation into neuron assessed as stimulation of MAP2A expression at 10 nM after 48 hrs by immunocytochemistry; type: functional, cell-based
How it was run: (§3)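 P19 cells seeded at 10 000/well and treated with vehicle or 10 nM compound. Cells fixed in 4% paraformaldehyde, permeabilized with 1% BSA/0.05% saponin and blocked in 3% BSA. Stained with anti-MAP2A (1/100) or anti-β3-tubulin (1/200) for 1 h at room temperature, then TRITC secondary, and viewed by fluorescence microscopy.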

P19 [23] = experiment: Induction of mouse P19 cell differentiation into neuron assessed as stimulation of beta-3 tubulin expression at 10 nM after 48 hrs by immunocytochemistry; type: functional, cell-based; how it was run: as §3
P19 [24] = experiment: Induction of mouse P19 cell differentiation into neuron assessed as stimulation of NMDAR1 expression at 10 nM after 48 hrs by Western blotting; type: functional, cell-based
How it was run: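 P19 cells treated with 10 nM compound for 48 h and lysed in Tris pH 7.4 RIPA-type buffer. Proteins run on 7.5% SDS-PAGE and blotted to PVDF. Probed overnight at 4 °C with anti-NMDAR1 (1:1000), with GAPDH as loading control, and detected by enhanced chemiluminescence.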

SK-N-SH [25] = experiment: Induction of neurite outgrowth in human SK-N-SH cells at 100 nM after 48 hrs by crystal violet staining; type: functional, cell-based
SH-SY5Y [26] = experiment: Induction of neurite outgrowth in human SH-SY5Y cells at 100 nM after 48 hrs by crystal violet staining; type: functional, cell-based
How it was run: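 Cells exposed to 100 nM compound for 48 h on poly-D-lysine-coated inserts with a 3 μm pore membrane. Neurites crossing the membrane were methanol-fixed and stained, cell bodies were removed, and the dye was extracted and read at 562 nm.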

N2a [27] = experiment: Induction of neurite outgrowth in mouse Neuro2a cells at 100 nM after 48 hrs by crystal violet staining; type: functional, cell-based
U-87MG ATCC [28] = experiment: Induction of neurite outgrowth in human U87 cells at 100 nM after 48 hrs by crystal violet staining; type: functional, cell-based
P19 [29] = experiment: Induction of neurite outgrowth in mouse P19 cells at 100 nM after 48 hrs by crystal violet staining; type: functional, cell-based
Mus musculus = species on record: Mus musculus; experiment: Neuroprotective activity in mouse motoneuron assessed as cell proliferation at 10 nM treated for 3 days measured on day 2 to 6 post-treatment by cell counting method; type: functional; settings: in the assay text read “cell survival” for “cell proliferation”
How it was run: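 Purified mouse motoneurons; solvent vehicle, 100 ng/mL BDNF or 10 nM test agent added immediately after seeding; cells counted at days 2, 3, 4 and 6; surviving motoneurons expressed as percentage.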

U-937 [30] = experiment: Cytotoxicity against human U937 cells up to 20 uM after 3 days by trypan blue exclusion assay; type: functional, cell-based; how it was run: as §1
P19 [31] = experiment: Cytotoxicity against mouse P19 cells up to 20 uM after 3 days by trypan blue exclusion assay; type: functional, cell-based; how it was run: as §1

## CC1=C(/C=C/C(C)=C/C=C/C(C)=C/C(=O)O)C(C)(C)CCC1 [TRETINOIN]
SK-N-SH [1]
  Activity: Active
SH-SY5Y [2]
  Activity: Active
N2a [3]
  Activity: Active
U-87MG ATCC [4]
  Activity: Active
P19 [5]
  Activity: Active
U-937 [6]
  Activity: inactive
U-937 [7]
  IC50: Not Active
P19 [8]
  Activity: inactive
P19 [9]
  IC50: Not Active

## CC/C=C\C/C=C\C/C=C\C/C=C\C/C=C\C/C=C\CCC(=O)O
SK-N-SH [10]
  Activity: Active
SH-SY5Y [11]
  Activity: Active
N2a [12]
  Activity: Active
U-87MG ATCC [13]
  Activity: Active
P19 [14]
  Activity: Active

## CC(C)CCC[C@@H](C)[C@H]1CC[C@H]2C3=C[C@@H](NCCCNCCCCN)[C@@]4(O)C[C@@H](O)CC[C@]4(C)[C@H]3CC[C@]12C [DENDROGENIN B]
MCF7
  Activity: inactive
TS/A
  Activity: inactive
SK-MEL-28
  Activity: inactive
B16-F10
  Activity: inactive
A549
  Activity: inactive
P19 [15]
  Activity: inactive
SK-N-SH [16]
  Activity: inactive
SH-SY5Y [17]
  Activity: inactive
N2a [18]
  Activity: inactive
U-87MG ATCC [19]
  Activity: inactive
U-937 [20]
  Activity: inactive
NB-4
  Activity: inactive
KG-1
  Activity: inactive
HCT-8
  Activity: inactive
SW-620
  Activity: inactive
P19 [21]
  Activity: Active
P19 [22]
  Activity: Active
P19 [23]
  Activity: Active
P19 [24]
  Activity: Active
SK-N-SH [25]
  Activity: Active
SH-SY5Y [26]
  Activity: Active
N2a [27]
  Activity: Active
U-87MG ATCC [28]
  Activity: Active
P19 [29]
  Activity: Active
Mus musculus
  Activity: Active
U-937 [6]
  Activity: <5 um
U-937 [7]
  IC50: Not Active
P19 [8]
  Activity: > 100 um
P19 [9]
  IC50: Not Active
U-937 [30]
  Activity: inactive
P19 [31]
  Activity: inactive
